Values joined by “and” are separate entries in the source; they are usually repeats but may differ in a detail not shown here. Equal values may be shown once.
What was measured:
PC-3 = test: Extra cellular concentration of radiolabeled compound was determined in human prostate PC3 adenocarcinoma cells; format: functional, cell-based
Procedure, shortened: (§1)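 V79 Chinese hamster lung fibroblasts or human PC3 prostate adenocarcinoma cells, grown at 37 °C in MEM with 15% fetal calf serum. Log-phase cells were trypsinized and suspended at 2 × 10⁵/mL in calcium-free MEM, then preincubated 4 h at 37 °C on a roller. Carrier-free ¹²⁵I-labelled dihydrorhodamine derivative was added and incubated 2 h at 37 °C. Cell radioactivity was measured by microfuge; intracellular concentration was derived from Coulter-measured cell volumes.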

Cricetulus griseus = species on record: Cricetulus griseus; test: Extra cellular concentration of radiolabeled compound was determined in chinese hamster V79 lung fibroblasts; format: functional; procedure, shortened: as §1
[1] = Ratio of pCi/cell cellular uptake to uCi/mL cellular uptake; format: functional

SMILES: COC(=O)c1ccccc1C1c2cc(I)c(N)cc2Oc2cc(N)c(I)cc21
- Concentration (PC-3): 0.883 uCi ml-1
- Concentration (Cricetulus griseus): 0.97 uCi ml-1

SMILES: COC(=O)c1ccccc1C1c2cc(I)c(N)cc2Oc2c1cc(I)c(N)c2I (stereo unspecified)
- Concentration (PC-3): 1.15 uCi ml-1
- Ratio [1]: 0.152 and 0.348
- Concentration (Cricetulus griseus): 1.3 uCi ml-1

SMILES: COC(=O)c1ccccc1C1c2cc(I)c(N)cc2Oc2c1ccc(N)c2I (stereo unspecified)
- Concentration (PC-3): 1.35 uCi ml-1
- Concentration (Cricetulus griseus): 1.64 uCi ml-1

SMILES: COC(=O)c1ccccc1C1c2ccc(N)cc2Oc2cc(N)c(I)cc21 (stereo unspecified)
- Concentration (PC-3): 0.937 uCi ml-1
- Concentration (Cricetulus griseus): 0.956 uCi ml-1

SMILES: COC(=O)c1ccccc1C1c2ccc(N)cc2Oc2c1ccc(N)c2I (stereo unspecified)
- Concentration (PC-3): 1.2 uCi ml-1
- Concentration (Cricetulus griseus): 1.27 uCi ml-1
